This excerpt belongs to a sample that is enriched for hits.
L major viab: inhibitors of Leishmania major promastigote growth; Leishmania major promastigotes, resazurin fluorescence viability; inhibition, % at 10 µM; 9% of 200,000 active;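 note: promastigotes grown with compound for 44 hours at 28 °C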
G6PDH CS: inhibits Leuconostoc G6PDH, flagging false hits in G6PDH-based assays; Purified L. mesenteroides G6PDH, diaphorase/resazurin coupled fluorescence, 45 min; inhibition, % at 5 µM; 0.12% of 200,000 active
Diaphorase inh: diaphorase inhibition or chemical oxidation counter-screen; 0.69% of 190,000 active; inhibition, % at 20 µM; AID 1217; diaphorase resazurin-to-resorufin fluorescence, NADH, 16 min; bacterial (C. kluyveri) enzyme, not human;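 active = primary screen inhibition at 20 µM above a set limit, cut at about 50% in these data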;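 note: plate controls were DMSO with full reaction for no effect and wells lacking NADH for full effect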
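System: Diaphorase enzyme from Clostridium kluyveri | Amount: Enzyme working solution with 0.14 U/mL diaphorase | Benchmarks: No-NADH positive control and DMSO neutral control | Signal: Fluorescence of resorufin formed from resazurin, Ex 544/Em 590 nm | Schedule: 16-min room-temperature incubation before reading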
Diaph act CS: diaphorase activation or chemical reduction counter-screen; activation factor at 20 µM; Diaphorase/resazurin coupled assay, resorufin fluorescence, 16 min; stronger effect = higher value; 1 = vehicle wells, 0 = NADH-free wells; 0.005% of 190,000 active;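 active = diaphorase activity raised at least twofold by the compound at 20 µM; inactive = activation factor below 2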
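Measured by – red resorufin fluorescence at 544/590 nm excitation/emission · Test system – Clostridium kluyveri diaphorase, purified enzyme · Incubation – reaction time 16 min, room temperature · Buffer or medium – 50 mM HEPES pH 7.4 with 4.542 mM MgCl2, 0.005% Tween 20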
PfGluPho inh: PfG6PD (Plasmodium falciparum) enzyme inhibition. PfGluPho enzyme, NADPH resazurin-diaphorase fluorescence. inhibition, % at 20 µM. 0.78% of 350,000 active. AID 504690;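 active = inhibition reaching at least a set limit at 20 µM in the primary screen, cut at about 59% in these data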;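 note: 0% = DMSO wells with substrate and 100% = DMSO wells lacking glucose-6-phosphate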
DTT redox prof: compounds producing H2O2 with reducing agent – biochemical, NIH compound library profiling, artefact control for MLSCN library redox annotation, primary screen; DTT-dependent redox cycling H2O2, phenol red/HRP absorbance; 100% = 100 µM peroxide control, 0% = buffer; activation, % at 10 µM; 0.03% of 200,000 active; AID 878;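 active = activation of at least 50% relative to the plate's high and low controls in the primary single-dose screen; inactive = activation below 50%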;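 note: compound incubated with DTT at 0.8 mM final as the reducing agent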
An asterisk follows results filed as active; / = not tested or not shown. Cut-off read from the data, not from the text of the source, unless noted: active = inhibition above about 50%; inactive = the rest.

SMILES	L major viab	G6PDH CS	Diaphorase inh	Diaph act CS	PfGluPho inh	DTT redox prof
COc1cccc(N2CCN(CC(=O)N3CCN(S(=O)(=O)c4ccc(Cl)cc4)CC3)CC2)c1	/	/	/	/	6	/
CC(C)C(c1nnnn1C1CCCCC1)N1CCN(c2ncccn2)CC1 (stereo not given)	-2	0	18	0.8	-6	3
O=[N+]([O-])c1ccc(Nc2nc(NC3CCCCC3)nc(N3CCCC3)n2)cc1	98*	3	11	0.9	17	2
CC(C)(CO)Nc1nc(N2CCCC2)nc(N2CCCC2)n1	100*	3	5	0.9	-7	21
CN(C1CCCCC1)S(=O)(=O)c1cc2c(cc1Cl)NC(=O)CO2	/	/	/	/	-8	/
CC(C)=CCC/C(C)=C/CC(C)(C)CNCCN1CCNCC1	100*	4	-17	1.2	/	1
CCN1CC(c2ccccc2)C(c2ccc(Cl)cc2)=N1 (stereo not given)	0	5	14	0.9	-2	0
Cc1cc(NC(=O)CSc2nnc(-c3ccc(S(=O)(=O)N4CCCC4)cc3)n2C)no1	-1	1	10	0.9	-5	2
COc1cc(Nc2nnc(C)s2)c(Cl)cc1Cl	17	3	4	1	20	-3
CCn1c(SCC(=O)Nc2nccs2)nnc1-c1ccc(S(=O)(=O)N2CCCCC2)cc1	56*	2	12	0.9	-4	-1
O=C(CSc1nc2[nH]ncc2c(=O)[nH]1)Nc1cc(C(F)(F)F)ccc1Cl	/	/	/	/	-16	/
O=C1CCC(C(=O)OCC(=O)N2N=C3/C(=C\c4ccccc4)CCCC3C2c2ccccc2)N1 (stereo not given)	/	/	/	/	-3	/
C#CC[N+](C)(C)CCCCCCCCCC	58*	-19	23	0.8	-12	0
Clc1ccc(COn2c(-c3ccc(Cl)cc3)nc3ccccc32)cc1	18	0	14	0.9	31	1
O=C(CC1CC1)Nc1ccc2c(c1)[C@@H]1C[C@H](CC(=O)NC3CCCC3)O[C@@H](CO)[C@@H]1O2	/	/	/	/	1	/
CN(C)S(=O)(=O)c1ccc(C(=O)NCC(=O)N/N=C/c2ccccc2Cl)cc1	68*	10	10	0.9	8	-1
COc1ccc(-c2cn3cccnc3n2)cc1NC(=O)c1cccs1	97*	-24	14	0.9	2	1
Cc1ccc(NC(=O)CSC2=NN3CCCC(=O)N=C3S2)cc1Cl	/	/	/	/	-3	/
Cc1cc2nc(-c3ccc(SCc4ccccn4)nc3)[nH]c2cc1C	64*	14	11	0.9	53	0
COC(=O)c1cccc2nc3c(C(C)O)cccc3nc12 (stereo not given)	/	/	/	/	11	/
O=C(c1ccccc1)c1cccc(NC(=O)c2ccco2)c1	97*	4	28	0.7	-8	1
CCC1CCCN1Cn1cnc2c([nH]c3ccc(OC)cc32)c1=O (stereo not given)	66*	-12	0	1	-2	2
CSc1nc(O)c(/C=C2\C=Nc3ccccc32)[nH]1	4	9	21	0.8	13	0
CCOC(=O)Cc1csc(NC(=O)CCN2C(=O)c3ccccc3C2=O)n1	-1	4	8	0.9	9	-1
N#Cc1ccc(CSc2nnc(-c3ccncc3)n2CCc2ccccc2)cc1	90*	3	14	0.9	3	2
Cc1ccc(CC(=O)NNC(=O)c2ccncc2)cc1C	/	/	/	/	58	/
Cn1c(=O)c2c(nc(SCCN3CCCCC3)n2Cc2ccc(Cl)cc2)n(C)c1=O	90*	9	5	0.9	-17	0
COc1ccccc1NC(=O)CNC(=O)c1ccc(Br)o1	/	/	/	/	4	/
CCC(CC)N=C1NS(=O)(=O)c2cc([N+](=O)[O-])ccc21	99*	9	-18	1.2	-3	-1
C=CCn1c(O)c(N=NC(=S)Nc2cccc(OC)c2)c2ccccc21	98*	-14	14	0.9	1	0

High-throughput results (PubChem BioAssay)
